Source: ChEMBL document CHEMBL3616427, “Design, synthesis, and biological evaluation of amide imidazole derivatives as novel metabolic enzyme CYP26A1 inhibitors” (Bioorg Med Chem, 2015)

What was measured:
Cytochrome P450 26A1 [1] = biological target: T1, Cytochrome P450 26A1 (Homo sapiens, UniProt O43174); assay: Inhibition of CYP26A1 (unknown origin)
T1 sequence (O43174 whole entry): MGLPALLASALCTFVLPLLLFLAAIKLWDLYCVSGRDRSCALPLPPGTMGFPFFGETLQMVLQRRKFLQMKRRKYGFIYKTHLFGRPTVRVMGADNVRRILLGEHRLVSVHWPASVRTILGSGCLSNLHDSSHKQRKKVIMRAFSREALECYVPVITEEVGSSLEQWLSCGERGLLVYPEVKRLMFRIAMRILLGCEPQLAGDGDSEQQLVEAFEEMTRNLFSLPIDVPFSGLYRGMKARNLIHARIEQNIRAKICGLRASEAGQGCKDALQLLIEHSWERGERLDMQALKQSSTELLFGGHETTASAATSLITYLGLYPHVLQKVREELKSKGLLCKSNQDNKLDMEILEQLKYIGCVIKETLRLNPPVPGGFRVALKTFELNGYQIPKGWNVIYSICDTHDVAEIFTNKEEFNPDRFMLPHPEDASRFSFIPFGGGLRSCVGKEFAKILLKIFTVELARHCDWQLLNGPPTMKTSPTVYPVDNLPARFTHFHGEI

HL-60 [2] = assay: Growth inhibition of human HL60 cells at 10 uM incubated for 48 hrs by MTT assay; assay type: functional; settings: HL-60, 48 h, read-out: GI
How it was run: (§1)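 HL-60 cells plated at 1–104 cells/well (so in the source) and held 24 h at 37 °C, then exposed 48 h to inhibitor at 10 µM and/or ATRA at 0.1 µM. MTT (2 mg/mL) was added for 4 h at 37 °C, the supernatant was discarded, formazan was dissolved in DMSO and absorbance read at 570 nm. Percent growth inhibition reported.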

Cytochrome P450 26A1 [3] = biological target: T1, Cytochrome P450 26A1; assay: Inhibition of CYP26A1 in ATRA-induced human HL60 cell microsomes incubated for 30 mins in dark condition with NADPH and ATRA by HPLC method; assay type: cell-based, HL-60
HL-60 [4] = assay: Growth inhibition of human HL60 cells at 10 uM incubated for 48 hrs in presence of 0.1 uM ATRA by MTT assay; assay type: functional; how it was run: as §1
HL-60 [5] = assay: Induction of cell differentiation in human HL60 cells at 10 uM incubated for 72 hrs in presence of 0.1 uM ATRA by NBT dye based assay; assay type: functional
HL-60 [6] = assay: Induction of cell differentiation in human HL60 cells at 10 uM incubated for 72 hrs by NBT dye based assay; assay type: functional
Cytochrome P450 2D6 = Cytochrome P450 2D6 (Homo sapiens, UniProt P10635); assay: Inhibition of CYP2D6 (unknown origin) incubated for 45 mins using NADPH and ATRA by HPLC assay; assay type: ADME
Cytochrome P450 2D6, sequence (P10635 whole entry): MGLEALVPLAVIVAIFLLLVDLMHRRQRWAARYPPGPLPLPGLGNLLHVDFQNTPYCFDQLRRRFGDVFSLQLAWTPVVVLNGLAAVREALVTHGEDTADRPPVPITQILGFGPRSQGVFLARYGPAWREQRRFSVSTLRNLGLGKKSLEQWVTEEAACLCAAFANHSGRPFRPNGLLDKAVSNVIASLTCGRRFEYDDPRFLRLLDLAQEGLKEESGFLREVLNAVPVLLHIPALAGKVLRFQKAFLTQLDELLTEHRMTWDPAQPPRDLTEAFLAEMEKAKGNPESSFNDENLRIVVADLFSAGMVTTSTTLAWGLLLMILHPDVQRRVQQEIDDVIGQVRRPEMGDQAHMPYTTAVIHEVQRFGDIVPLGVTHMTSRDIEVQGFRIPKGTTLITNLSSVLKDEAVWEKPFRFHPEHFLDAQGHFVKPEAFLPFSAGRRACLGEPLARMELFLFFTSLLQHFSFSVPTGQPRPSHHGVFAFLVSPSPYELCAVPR

Cytochrome P450 3A4 = Cytochrome P450 3A4 (Homo sapiens, UniProt P08684); assay: Inhibition of CYP3A4 (unknown origin) incubated for 45 mins using NADPH by fluorescence assay; assay type: ADME
Cytochrome P450 3A4, sequence (P08684 whole entry): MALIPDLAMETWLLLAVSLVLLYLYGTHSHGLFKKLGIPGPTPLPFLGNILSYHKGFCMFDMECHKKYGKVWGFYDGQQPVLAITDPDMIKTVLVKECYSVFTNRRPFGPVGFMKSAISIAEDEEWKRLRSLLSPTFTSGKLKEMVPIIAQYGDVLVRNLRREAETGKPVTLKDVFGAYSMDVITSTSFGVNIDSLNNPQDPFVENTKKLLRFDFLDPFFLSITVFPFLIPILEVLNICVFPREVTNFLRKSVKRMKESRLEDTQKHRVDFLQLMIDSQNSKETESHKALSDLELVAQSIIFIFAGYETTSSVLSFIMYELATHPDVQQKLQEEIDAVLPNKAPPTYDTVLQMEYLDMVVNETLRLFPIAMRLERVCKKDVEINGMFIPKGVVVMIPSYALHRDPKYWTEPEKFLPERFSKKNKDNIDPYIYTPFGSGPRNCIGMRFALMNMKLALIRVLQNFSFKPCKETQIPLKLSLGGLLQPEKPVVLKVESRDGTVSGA

Cytochrome P450 26A1 [7] = biological target: T1, Cytochrome P450 26A1; assay: Inhibition of CYP26A1-mediated ATRA metabolism in human HL60 cells assessed as ATRA level at 5 uM incubated for 48 hrs by HPLC method (reference value: 4.95 uM); assay type: cell-based; settings: hl-60, 48 h
Cytochrome P450 26A1 [8] = biological target: T1, Cytochrome P450 26A1; assay: Inhibition of CYP26A1-mediated ATRA metabolism in human HL60 cells assessed as ATRA level at 5 uM incubated for 96 hrs by HPLC method (reference value: 1.21 uM); assay type: cell-based; settings: hl-60, 96 h
Cytochrome P450 26A1 [9] = biological target: T1, Cytochrome P450 26A1; assay: Inhibition of CYP26A1-mediated ATRA metabolism in human HL60 cells assessed as ATRA level at 5 uM incubated for 72 hrs by HPLC method (reference value: 3.6 uM); assay type: cell-based; settings: hl-60, 72 h
Cytochrome P450 26A1 [10] = biological target: T1, Cytochrome P450 26A1; assay: Inhibition of CYP26A1-mediated ATRA metabolism in human HL60 cells assessed as ATRA level at 5 uM incubated for 24 hrs by HPLC method (reference value: 7.19 uM); assay type: cell-based; settings: hl-60, 24 h
[11] = Selectivity index, ratio of IC50 for CYP2D6 (unknown origin) to IC50 for CYP26A1 in ATRA-induced human HL60 cell microsomes; set-up: species or system HL-60
[12] = Selectivity index, ratio of IC50 for CYP3A4 (unknown origin) to IC50 for CYP26A1 in ATRA-induced human HL60 cell microsomes; set-up: species or system HL-60
HL-60 [13] = assay: Growth inhibition of human HL60 cells at 0.1 uM incubated for 48 hrs by MTT assay; assay type: functional; settings: HL-60, 48 h, read-out: GI; how it was run: as §1
HL-60 [14] = assay: Induction of cell differentiation in human HL60 cells at 0.1 uM incubated for 72 hrs by NBT dye based assay; assay type: functional

SMILES	inhibition of growth at 10 µM (HL-60 [2])	IC50 (Cytochrome P450 26A1 [3])	growth inhibition (GI) (HL-60 [4])	Activity (HL-60 [5])	Activity (HL-60 [6])	other results
CCC(CC)[C@H](c1ccc(Nc2nc3ccccc3s2)cc1)n1cncn1						IC50 (Cytochrome P450 26A1 [1]): 4 nM
CCOC(=O)C(Cn1ccnc1)NC(=O)c1c(C)nn(-c2ccccc2)c1Cl (stereo not drawn)	7.25%	600 nM	52.17%	46.44%	0%	
CCCOC(=O)C(Cn1ccnc1)NC(=O)c1c(C)nn(-c2ccccc2)c1Cl (stereo not drawn)	6.59%	620 nM	45.58%	43.83%	0%	
Cc1nn(-c2ccccc2)c(Cl)c1C(=O)NC(Cn1ccnc1)C(=O)OCC(C)C (stereo not drawn)	8.24%	1020 nM	43.54%	40.79%	0%	
CC(C)COC(=O)C(Cn1ccnc1)NC(=O)c1ccc(-c2ccccc2)cc1 (stereo not drawn)	8.99%	970 nM	46.55%	39.87%	0%	
COC(=O)C(Cn1ccnc1)NC(=O)c1c(C)nn(-c2ccccc2)c1Cl (stereo not drawn)	10.9%	220 nM	55.36%	50.51%	0%	IC50 (Cytochrome P450 2D6): 5560 nM; IC50 (Cytochrome P450 3A4): 1170 nM; Activity (Cytochrome P450 26A1 [7]): 7.45 µM; Activity (Cytochrome P450 26A1 [8]): 3.51 µM; Activity (Cytochrome P450 26A1 [9]): 5.67 µM; Activity (Cytochrome P450 26A1 [10]): 9.3 µM
Cc1nn(-c2ccccc2)c(Cl)c1C(=O)NC(Cn1ccnc1)C(=O)OC(C)C (stereo not drawn)	4.98%	460 nM	44.79%	51.85%	0%	IC50 (Cytochrome P450 2D6): 9640 nM; Ratio IC50 [11]: 21; IC50 (Cytochrome P450 3A4): 4920 nM; Activity (Cytochrome P450 26A1 [7]): 7.87 µM; Activity (Cytochrome P450 26A1 [8]): 4.41 µM; Activity (Cytochrome P450 26A1 [9]): 6.06 µM; Ratio IC50 [12]: 11; Activity (Cytochrome P450 26A1 [10]): 9.22 µM
CCOC(=O)C(Cn1ccnc1)NC(=O)c1nc2ccccc2s1 (stereo not drawn)	6.66%	740 nM	45.4%	48.31%	0%	
CC(C)COC(=O)C(Cn1ccnc1)NC(=O)c1nc2ccccc2s1 (stereo not drawn)	9.49%	1110 nM	43.33%	38.62%	0%	
CC(C)OC(=O)C(Cn1ccnc1)NC(=O)c1nc2ccccc2s1 (stereo not drawn)	5.04%	630 nM	46.36%	50.85%	0%	
Clc1cccc(C(c2ccc3[nH]cnc3c2)n2ccnc2)c1 (stereo not drawn) [LIAROZOLE]	16.4%		48.37%	45.55%	0%	IC50 (Cytochrome P450 2D6): 4760 nM
COC(=O)C(Cn1ccnc1)NC(=O)c1ccc(-c2ccccc2)cc1 (stereo not drawn)	9.64%	370 nM	51.38%	47.69%	0%	
COC(=O)C(Cn1ccnc1)NC(=O)c1nc2ccccc2s1 (stereo not drawn)	8.64%	410 nM	50.36%	49.11%	0%	
CCCOC(=O)C(Cn1ccnc1)NC(=O)c1nc2ccccc2s1 (stereo not drawn)	7.64%	840 nM	47.83%	42.62%	0%	
CCCOC(=O)C(Cn1ccnc1)NC(=O)c1ccc(-c2ccccc2)cc1 (stereo not drawn)	5.04%	790 nM	42.92%	44.78%	0%	
CC(C(c1ccc(Nc2nc3ccccc3s2)cc1)n1cncn1)N(C)C (stereo not drawn)						IC50 (Cytochrome P450 26A1 [1]): 10 nM
CCOC(=O)C(Cn1ccnc1)NC(=O)c1ccc(-c2ccccc2)cc1 (stereo not drawn)	7.61%	650 nM	48.19%	45.64%	0%	
CC1=C(/C=C/C(C)=C/C=C/C(C)=C/C(=O)O)C(C)(C)CCC1 [TRETINOIN]						inhibition of growth at 0.1 µM (HL-60 [13]): 21.8%; Activity (HL-60 [14]): 28.04%
CC(C)OC(=O)C(Cn1ccnc1)NC(=O)c1ccc(-c2ccccc2)cc1 (stereo not drawn)	6.58%	540 nM	54.58%	53.91%	0%	
